Consider 5 compounds from ChEMBL document CHEMBL4257478, “Design, synthesis and evaluation of (R)-3-(7-(methyl(7H-pyrrolo[2,3-d]pyrimidin-4-yl)amino)-5-azaspiro[2.4]heptan-5-yl)-3-oxopropanenitrile as a JAK1-selective inhibitor” (Medchemcomm, 2018).

Data set [1] addresses Tyrosine-protein kinase JAK1 (Homo sapiens, UniProt P23458). The data set can be described thus: Inhibition of human JAK1 at 1 uM using GEEPLYWSFPAKKK as substrate after 40 mins in presence of [gamma-33P-ATP] by scintillation counting method relative to control.
A short description of data set [2]: Cmax in Sprague-Dawley rat at 10 mg/kg, po after 0.25 to 24 hrs by LC-MS/MS method. The format is ADME, organism-based. More on the design: dose 10 mg/kg, route oral. Conditions: in vivo. In a few lines: (§1)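 Male Sprague Dawley rats, 7-8 weeks old, n=4 per group. IV dose 5 mg/kg free base in 10% ethanol/90% PEG400; oral dose 10 mg/kg as corn oil suspension after 16 h fast. Blood taken 0.08-24 h (IV) or 0.25-24 h (PO). Plasma diluted in acetonitrile with internal standard, analysed by LC-MS/MS, parameters by non-compartmental analysis.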

Data set [3] in a line: Half life in Sprague-Dawley rat at 5 mg/kg, iv after 0.08 to 24 hrs by LC-MS/MS method. The data set is classed as ADME, organism-based. Conditions: in vivo. In a few lines:
as §1

Data set [4] can be described thus: Half life in Sprague-Dawley rat at 10 mg/kg, po after 0.25 to 24 hrs by LC-MS/MS method. The format is ADME, organism-based. Conditions: in vivo. In a few lines:
as §1

Data set [5] can be described thus: Tmax in Sprague-Dawley rat at 10 mg/kg, po after 0.25 to 24 hrs by LC-MS/MS method. The data set is classed as ADME, organism-based. Conditions: in vivo. In a few lines: (§2)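 Male Sprague Dawley rats, 7–8 weeks old, n=4, fasted 16 h. Free base given at 10 mg/kg po as a corn oil suspension (5 mL/kg); a 5 mg/kg iv arm used 10% ethanol/90% PEG400. Plasma sampled 0.25–24 h, acetonitrile-precipitated with internal standard, and measured by LC-MS/MS. Parameters derived by non-compartmental analysis.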

The test system of data set [6] is Rattus norvegicus. The data set can be described thus: AUC (0 to t) in Sprague-Dawley rat at 10 mg/kg, po after 0.25 to 24 hrs by LC-MS/MS method. The data set is classed as ADME, organism-based. More on the design: time lower 0.25 hr, dose 10 mg/kg, time upper 24 hr, route oral. Conditions: in vivo. In a few lines:
as §1

For data set [7], the system named is Rattus norvegicus. The data set can be described thus: AUC (0 to infinity) in Sprague-Dawley rat at 5 mg/kg, iv after 0.08 to 24 hrs by LC-MS/MS method. The format is ADME, organism-based. As to conditions: in vivo. More on the design: dose 5 mg/kg, time infinity, route intravenous. In a few lines: as §1
The test system of data set [8] is Rattus norvegicus. The data set can be described thus: AUC (0 to infinity) in Sprague-Dawley rat at 10 mg/kg, po after 0.25 to 24 hrs by LC-MS/MS method. The data set is classed as ADME, organism-based. Set-up: dose 10 mg/kg, route oral, time infinity. As to conditions: in vivo. In a few lines:
as §1

A short description of data set [9]: MRT in Sprague-Dawley rat at 5 mg/kg, iv after 0.08 to 24 hrs by LC-MS/MS method. As to conditions: in vivo. The format is ADME, organism-based. In a few lines:
as §1

Data set [10] has as its system Rattus norvegicus. The data set can be described thus: AUC (0 to t) in Sprague-Dawley rat at 5 mg/kg, iv after 0.08 to 24 hrs by LC-MS/MS method. The data set is classed as ADME, organism-based. More on the design: time upper 24 hr, time lower 0.08 hr, dose 5 mg/kg, route intravenous. As to conditions: in vivo. In a few lines:
as §1

Data set [11] is described as follows: Oral bioavailability in Sprague-Dawley rat at 10 mg/kg after 0.25 to 24 hrs by LC-MS/MS method. The format is ADME, organism-based. As to conditions: in vivo. In a few lines:
as §2

The nature of data set [12]: MRT in Sprague-Dawley rat at 10 mg/kg, po after 0.25 to 24 hrs by LC-MS/MS method. The data set is classed as ADME, organism-based. As to conditions: in vivo. In a few lines: as §1

Sequence of Tyrosine-protein kinase JAK1 (P23458 whole entry): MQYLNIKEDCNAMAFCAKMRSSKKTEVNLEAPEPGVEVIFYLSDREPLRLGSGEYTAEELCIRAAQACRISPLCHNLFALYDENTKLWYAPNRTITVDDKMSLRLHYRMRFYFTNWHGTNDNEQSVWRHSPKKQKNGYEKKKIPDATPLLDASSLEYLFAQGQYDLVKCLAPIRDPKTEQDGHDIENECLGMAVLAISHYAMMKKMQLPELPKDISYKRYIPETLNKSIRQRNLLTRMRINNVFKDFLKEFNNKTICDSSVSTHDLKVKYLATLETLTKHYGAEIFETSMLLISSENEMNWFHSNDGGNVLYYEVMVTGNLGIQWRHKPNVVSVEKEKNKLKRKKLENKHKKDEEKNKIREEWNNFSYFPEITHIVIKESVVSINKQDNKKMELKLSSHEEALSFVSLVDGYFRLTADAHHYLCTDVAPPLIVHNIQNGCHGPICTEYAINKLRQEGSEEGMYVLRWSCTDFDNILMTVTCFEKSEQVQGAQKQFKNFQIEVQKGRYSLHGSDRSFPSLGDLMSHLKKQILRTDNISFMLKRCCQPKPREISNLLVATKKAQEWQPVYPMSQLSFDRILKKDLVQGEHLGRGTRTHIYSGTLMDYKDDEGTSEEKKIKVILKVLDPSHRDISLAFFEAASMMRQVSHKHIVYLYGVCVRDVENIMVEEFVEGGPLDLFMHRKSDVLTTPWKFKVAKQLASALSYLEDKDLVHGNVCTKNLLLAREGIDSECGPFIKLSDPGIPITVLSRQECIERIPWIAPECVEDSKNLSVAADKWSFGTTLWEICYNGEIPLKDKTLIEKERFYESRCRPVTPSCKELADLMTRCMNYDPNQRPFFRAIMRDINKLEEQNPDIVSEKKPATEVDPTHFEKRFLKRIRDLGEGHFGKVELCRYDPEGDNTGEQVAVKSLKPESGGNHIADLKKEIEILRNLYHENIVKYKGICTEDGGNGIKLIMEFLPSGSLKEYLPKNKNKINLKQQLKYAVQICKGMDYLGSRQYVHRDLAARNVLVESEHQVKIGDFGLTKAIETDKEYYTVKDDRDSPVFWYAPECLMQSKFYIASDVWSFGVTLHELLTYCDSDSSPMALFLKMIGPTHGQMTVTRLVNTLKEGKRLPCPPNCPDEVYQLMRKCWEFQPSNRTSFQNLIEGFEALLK

Turning to `CN(c1ncnc2[nH]ccc12)C1CCN(C(=O)CC#N)CC1`, in data set [1], the inhibition (usually how much of the control response was suppressed) is 49%.
On the same count and under the same terms, with `N#CCC(=O)N1C[C@H]2CCCN(c3ncnc4[nH]ccc34)[C@H]2C1` the figure was 54%; with `N#CCC(=O)N1CCC(Oc2ncnc3[nH]ccc23)CC1`, 35%.
Turning to `CN(c1ncnc2[nH]ccc12)[C@H]1CN(C(=O)CC#N)CC12CC2.O=C(O)C(O)C(O)C(=O)O`, the Cmax (in general, the highest concentration seen after dosing) in data set [2] amounted to 1000 ng/mL. Besides, the half-life in [3] and in [4] was 1 h in each case. In addition, in data set [5], the Tmax (in general, the time at which the peak concentration occurs) amounted to 0.4 h. Besides, the AUCt was 1900 ng·h/mL with Rattus norvegicus [6] and 1400 ng·h/mL in the data set with Rattus norvegicus [10]. The AUC (commonly the area under the concentration-time curve, a measure of exposure) in the data set on Rattus norvegicus [7] was 1400 ng·h/mL; in the data set with Rattus norvegicus [8] it was 1900 ng·h/mL. In addition, the MRT (in general, the average time that molecules of a dose stay in the body) turned out to be 0.9 h in data set [9] and 1.5 h in data set [12]. Besides, in data set [11], the bioavailability (commonly dose-corrected exposure relative to a reference, in per cent) was 68%.
`CN(c1ncnc2[nH]ccc12)[C@@H]1CCCN(C(=O)CC#N)C1`: in data set [1], the inhibition came to 99%.
